How the values were obtained:
[1] = The relative potency by comparing its IC50 value with that of mevastatin
Outline: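 Compounds were tested in salt form for intrinsic inhibition of HMG-CoA reductase. Mevastatin (compactin) was run alongside in the same test and set to a relative potency of 100. Each compound's relative potency was derived by comparing its IC50 with that of mevastatin.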

[2] = biological target: T1, 3-hydroxy-3-methylglutaryl-coenzyme A reductase (Rattus norvegicus, UniProt P51639); experiment: In vitro inhibitory activity against rat liver HMG-CoA reductase enzyme
T1 sequence (P51639 whole entry): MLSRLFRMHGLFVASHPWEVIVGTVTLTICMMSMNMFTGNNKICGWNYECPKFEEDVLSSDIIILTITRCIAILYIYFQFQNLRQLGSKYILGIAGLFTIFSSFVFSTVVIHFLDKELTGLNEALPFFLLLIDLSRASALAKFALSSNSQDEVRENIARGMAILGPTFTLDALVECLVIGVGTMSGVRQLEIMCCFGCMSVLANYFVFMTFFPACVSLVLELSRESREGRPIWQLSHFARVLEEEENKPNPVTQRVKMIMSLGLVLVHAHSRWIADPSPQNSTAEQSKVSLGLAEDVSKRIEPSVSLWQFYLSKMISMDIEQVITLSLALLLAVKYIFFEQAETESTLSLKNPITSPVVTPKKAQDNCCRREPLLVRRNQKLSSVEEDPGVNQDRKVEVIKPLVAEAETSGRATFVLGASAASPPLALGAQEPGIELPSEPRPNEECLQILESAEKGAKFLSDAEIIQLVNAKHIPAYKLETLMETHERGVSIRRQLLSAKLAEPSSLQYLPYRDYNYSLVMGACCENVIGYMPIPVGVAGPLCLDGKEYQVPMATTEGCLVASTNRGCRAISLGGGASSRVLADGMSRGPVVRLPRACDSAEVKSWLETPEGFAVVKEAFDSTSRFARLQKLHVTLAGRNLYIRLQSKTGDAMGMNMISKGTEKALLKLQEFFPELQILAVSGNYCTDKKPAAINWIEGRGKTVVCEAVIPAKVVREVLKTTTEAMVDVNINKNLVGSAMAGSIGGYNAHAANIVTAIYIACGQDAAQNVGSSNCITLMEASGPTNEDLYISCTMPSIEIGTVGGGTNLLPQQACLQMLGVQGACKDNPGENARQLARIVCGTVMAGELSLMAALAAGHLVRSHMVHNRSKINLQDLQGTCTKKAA

**Q.** With `C[C@H]1C=C2C=C[C@H](C)[C@H](CC[C@@H]3C[C@@H](O)CC(=O)O3)[C@H]2[C@@H](OC(=O)Cc2ccccc2)C1` as the molecule, how does the Relative potency [1] read?
**A.** The Relative potency was 29.

**Q.** For `CC(=O)O[C@H]1C[C@@H](C)C=C2C=C[C@H](C)[C@H](CCC3C[C@@H](O)CC(=O)O3)[C@H]21` (some centres not stated), which Relative potency [1] is on record?
**A.** The Relative potency was 2.1.

**Q.** And the IC50 [2]?
**A.** Its IC50 is 269 nM.

**Q.** With `C[C@H]1C=C2C=C[C@H](C)[C@H](CCC3C[C@@H](O)CC(=O)O3)[C@H]2[C@@H](OCc2ccccc2)C1` (some centres not stated) as the molecule, how does the Relative potency [1] read?
**A.** The Relative potency was 20.

**Q.** And the IC50 [2]?
**A.** Its IC50 is 27 nM.

**Q.** For `C[C@H]1C=C2C=C[C@H](C)[C@H](CCC3C[C@@H](O)CC(=O)O3)[C@H]2[C@@H](OCc2ccc(F)cc2)C1` (some centres not stated), which Relative potency [1] is on record?
**A.** Its Relative potency is 119.

**Q.** And the IC50 [2]?
**A.** The IC50 was 4.7 nM.

**Q.** For `C=CCO[C@H]1C[C@@H](C)C=C2C=C[C@H](C)[C@H](CCC3C[C@@H](O)CC(=O)O3)[C@H]21` (some centres not stated), which Relative potency [1] is on record?
**A.** Its Relative potency is 1.5.

**Q.** What about the IC50 [2] of the same molecule?
**A.** Its IC50 is 370 nM.

**Q.** Which results are given for `C=CCC(=O)O[C@H]1C[C@@H](C)C=C2C=C[C@H](C)[C@H](CCC3C[C@@H](O)CC(=O)O3)[C@H]21` (some centres not stated)?
**A.** Relative potency [1]: 187; IC50 [2]: 2.9 nM

**Q.** Which results are given for `CO[C@H]1C[C@@H](C)C=C2C=C[C@H](C)[C@H](CCC3C[C@@H](O)CC(=O)O3)[C@H]21` (some centres not stated)?
**A.** Relative potency [1]: 0.2; IC50 [2]: 2810 nM

**Q.** What does the source list for `C[C@H]1C=C2C=C[C@H](C)[C@H](CCC3C[C@@H](O)CC(=O)O3)[C@H]2[C@@H](OCc2ccc(Cl)cc2)C1` (some centres not stated)?
**A.** Relative potency [1]: 8.5; IC50 [2]: 170 nM

**Q.** Which results are given for `C=C(C)CO[C@H]1C[C@@H](C)C=C2C=C[C@H](C)[C@H](CCC3C[C@@H](O)CC(=O)O3)[C@H]21` (some centres not stated)?
**A.** Relative potency [1]: 1.5; IC50 [2]: 360 nM

Reference: ChEMBL document CHEMBL1125180, “3-Hydroxy-3-methylglutaryl-coenzyme A reductase inhibitors. 8. Side chain ether analogues of lovastatin” (J Med Chem, 1991)
